Results published in ChEMBL document CHEMBL3044661, “Antifungal clerodane diterpenes from Macaranga monandra (L) Muell. et Arg. (Euphorbiaceae)” (J Agric Food Chem, 2003).
Active and inactive are the calls of the source. No cut-off for these calls is given here.

Legend:
Colletotrichum acutatum [1] = experiment: Growth stimulation of Colletotrichum acutatum at low concentration by microtiter assay; format: organism-based; settings: in vivo
Summary of the method: (§1)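 96-well broth microassay. Conidia came from 7–10-day PDA cultures, were filtered through miracloth and set photometrically (625 nm %T curve) to 1.0×10^6 conidia/mL. Final doses were 0.3, 3.0 and 30.0 µM, in duplicate. Plates ran at 24 ± 1 °C with a 12-h photoperiod. A620 was read at 48 and 72 h. Percent inhibition (n = 4) was taken relative to untreated growth controls (n = 32). Split-plot design, replicated twice in time.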

[2] = system: Colletotrichum gloeosporioides; experiment: Antifungal activity against Colletotrichum gloeosporioides assessed as zone of inhibition at 100 ug/ml after 4 days by TLC bioautographic analysis; format: functional; settings: 96 h, read-out: IZ
Summary of the method: (§2)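 TLC bioautography on silica gel GF plates with fluorescent indicator. Compounds were spotted in a dose series at final 3.12–100 µg/mL. Plates were sprayed three times with conidia at final 3.0×10^5 conidia/mL in potato-dextrose broth with 0.1% Tween-80, then held in a moisture chamber at 24 ± 1 °C with a 12-h photoperiod. Inhibition zones (mm) were read at 4 d and reported as mean ± SD.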

Colletotrichum fragariae [3] = experiment: Antifungal activity against Colletotrichum fragariae assessed as zone of inhibition at 50 ug/ml after 4 days by TLC bioautographic analysis; format: functional; settings: 96 h, read-out: IZ; summary of the method: as §2
Fusarium oxysporum = experiment: Growth inhibition of Fusarium oxysporum at < / = 30 uM after 48 to 72 hr by microtiter assay; format: functional, organism-based; summary of the method: as §1
Diaporthe ampelina = experiment: Growth inhibition of Diaporthe ampelina at 30 uM after 120 hr by microtiter assay; format: functional; settings: read-out: GI
Summary of the method: (§3)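 96-well broth microassay against Phomopsis viticola or P. obscurans. Conidial inoculum was filtered and photometrically set to 1.0×10^6 conidia/mL. Final doses were 0.3, 3.0 and 30.0 µM, in duplicate. Incubation was at 24 ± 1 °C with a 12-h photoperiod, and A620 was recorded at 120 h. Mean percent inhibition (n = 4) was taken against untreated positive controls (n = 32). Split-plot design, replicated twice in time.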

Phomopsis obscurans [4] = experiment: Growth stimulation of Phomopsis obscurans at low concentration by microtiter assay; format: organism-based; settings: paraphomopsis obscurans, in vivo; summary of the method: as §3
Colletotrichum fragariae [5] = experiment: Antifungal activity against Colletotrichum fragariae assessed as zone of inhibition at 25 ug/ml after 4 days by TLC bioautographic analysis; format: functional; settings: 96 h, read-out: IZ; summary of the method: as §2
Colletotrichum fragariae [6] = experiment: Growth inhibition of Colletotrichum fragariae at < / = 30 uM after 72 hr by microtiter assay; format: functional, organism-based; summary of the method: as §1
Colletotrichum fragariae [7] = experiment: Antifungal activity against Colletotrichum fragariae assessed as zone of inhibition at 100 ug/ml after 4 days by TLC bioautographic analysis; format: functional; settings: 96 h, read-out: IZ; summary of the method: as §2
Botrytis cinerea = experiment: Growth inhibition of Botryotinia fuckeliana at 30 uM after 48 hr by microtiter assay; format: functional; settings: read-out: GI; summary of the method: as §1
[8] = system: Colletotrichum gloeosporioides; experiment: Growth inhibition of Colletotrichum gloeosporioides at < / = 30 uM after 48 to 72 hr by microtiter assay; format: functional, organism-based; summary of the method: as §1
Colletotrichum acutatum [9] = experiment: Growth inhibition of Colletotrichum acutatum at < / = 30 uM after 48 to 72 hr by microtiter assay; format: functional, organism-based; summary of the method: as §1
[10] = system: Colletotrichum gloeosporioides; experiment: Growth stimulation of Colletotrichum gloeosporioides at low concentration by microtiter assay; format: organism-based; settings: in vivo; summary of the method: as §1
Phomopsis obscurans [11] = experiment: Growth inhibition of Phomopsis obscurans at 30 uM after 120 hr by microtiter assay; format: functional; settings: Paraphomopsis obscurans, read-out: GI; summary of the method: as §3

| Structure (SMILES) | Activity (Colletotrichum acutatum [1]) | zone of inhibition at 100 µg/mL [2] [mm] | zone of inhibition at 50 µg/mL (Colletotrichum fragariae [3]) [mm] | growth inhibition (GI) (Fusarium oxysporum) | inhibition of growth at 30 µM (Diaporthe ampelina) [%] | Activity (Phomopsis obscurans [4]) | zone of inhibition at 25 µg/mL (Colletotrichum fragariae [5]) [mm] | growth inhibition (GI) (Colletotrichum fragariae [6]) | zone of inhibition at 100 µg/mL (Colletotrichum fragariae [7]) [mm] | inhibition of growth at 30 µM (Botrytis cinerea) [%] | growth inhibition (GI) [8] | growth inhibition (GI) (Colletotrichum acutatum [9]) | Activity [10] | inhibition of growth at 30 µM (Phomopsis obscurans [11]) [%] |
| --- | --- | --- | --- | --- | --- | --- | --- | --- | --- | --- | --- | --- | --- | --- |
| CC1=CC(=O)C[C@@H]2[C@@](C)(CC/C(C)=C/C(=O)O)[C@H](C)CC[C@@]12C [2-OXO-KOLAVENIC ACID] | Dose-dependent effect and tde | 0 | 8 | inactive | 46 | Dose-dependent effect and tde | 6 | inactive | 8 | 23 | inactive | inactive | Dose-dependent effect and tde | 8 |
| CC1=CCC[C@@H]2[C@@](C)(CC/C(C)=C/C(=O)O)[C@H](C)CC[C@@]12C [KOLAVENIC ACID] | Dose-dependent effect and tde | 9.5 | 8.5 | inactive | 50 | Dose-dependent effect and tde | 5 | inactive | 9 | 23 | inactive | inactive | Dose-dependent effect and tde | 26 |
